Laboratory results published in ChEMBL document CHEMBL3576833, “Design and Synthesis of Acetylenyl Benzamide Derivatives as Novel Glucokinase Activators for the Treatment of T2DM” (ACS Med Chem Lett, 2015).
Active and inactive are the calls of the source. The calls are words filed in the database; no cut-off is given here.

Assays:
[1] = biological target: T1, Hexokinase-4 (Homo sapiens) (UniProt P35557); assay: Activation of recombinant human pancreatic glucokinase using 10 mM glucose as substrate assessed as enzyme half maximal saturation concentration at 1 uM by G6PDH coupled assay
T1 sequence (whole entry): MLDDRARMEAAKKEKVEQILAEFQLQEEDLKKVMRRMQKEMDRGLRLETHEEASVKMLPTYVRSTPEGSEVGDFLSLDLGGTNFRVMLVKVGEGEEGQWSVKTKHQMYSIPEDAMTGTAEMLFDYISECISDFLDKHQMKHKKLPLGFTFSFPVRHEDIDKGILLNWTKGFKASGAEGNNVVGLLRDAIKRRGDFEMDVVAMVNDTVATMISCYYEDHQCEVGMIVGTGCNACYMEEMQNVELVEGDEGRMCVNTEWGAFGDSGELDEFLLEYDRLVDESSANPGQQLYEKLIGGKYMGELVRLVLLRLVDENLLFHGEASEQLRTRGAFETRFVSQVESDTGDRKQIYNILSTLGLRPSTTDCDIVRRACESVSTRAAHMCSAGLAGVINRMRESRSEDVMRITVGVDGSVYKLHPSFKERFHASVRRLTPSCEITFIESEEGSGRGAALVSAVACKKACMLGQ

[2] = biological target: T2, Hexokinase-4 (Rattus norvegicus) (UniProt P17712); assay: Activation of glucokinase in rat primary hepatocytes assessed as increase in 5.6 mM 2-deoxy-D-[3H]-glucose uptake after 4 hrs by scintillation counting analysis relative to control; assay type: cell-based; details: Hepatocyte
T2 sequence (whole entry): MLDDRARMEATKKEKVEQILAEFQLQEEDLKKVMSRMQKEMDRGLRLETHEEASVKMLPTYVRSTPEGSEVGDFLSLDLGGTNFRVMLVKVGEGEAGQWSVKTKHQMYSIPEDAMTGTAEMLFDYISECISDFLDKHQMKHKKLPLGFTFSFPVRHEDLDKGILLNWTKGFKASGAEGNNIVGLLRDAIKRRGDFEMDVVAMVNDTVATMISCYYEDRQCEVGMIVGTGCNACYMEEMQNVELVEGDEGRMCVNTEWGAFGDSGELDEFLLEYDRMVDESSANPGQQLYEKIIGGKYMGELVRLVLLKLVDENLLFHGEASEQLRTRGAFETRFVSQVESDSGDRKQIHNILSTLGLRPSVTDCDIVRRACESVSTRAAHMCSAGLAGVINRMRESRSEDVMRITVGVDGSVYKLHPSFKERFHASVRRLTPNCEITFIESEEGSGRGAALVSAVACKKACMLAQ
Outline: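 Rat primary hepatocytes; uptake measured under glucose stimulation, with glucose raised from 0 mM to 5.6 mM; activity expressed as fold increase in glucose uptake.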

Mus musculus [3] = assay: Antidiabetic activity in C57BL/6J mouse assessed as reduction of blood glucose level at 10 mg/kg, po after 60 mins by fasted glucose tolerance test; assay type: functional, organism-based
Outline: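 Fasted glucose tolerance test in C57BL/6J mice. Animals were fasted and dosed orally, with no glucose challenge. Blood glucose was measured at 60 min.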

[4] = biological target: T2, Hexokinase-4 (Rattus norvegicus); assay: Activation of glucokinase in 0 to 5.6 mM glucose-stimulated Sprague-Dawley rat pancreatic islets assessed as increase in insulin secretion after 1 hr by ELISA relative to control
[5] = biological target: T3, Hexokinase-2 (Homo sapiens) (UniProt P52789); assay: Effect on hexokinase-2 (unknown origin)
T3 sequence (whole entry): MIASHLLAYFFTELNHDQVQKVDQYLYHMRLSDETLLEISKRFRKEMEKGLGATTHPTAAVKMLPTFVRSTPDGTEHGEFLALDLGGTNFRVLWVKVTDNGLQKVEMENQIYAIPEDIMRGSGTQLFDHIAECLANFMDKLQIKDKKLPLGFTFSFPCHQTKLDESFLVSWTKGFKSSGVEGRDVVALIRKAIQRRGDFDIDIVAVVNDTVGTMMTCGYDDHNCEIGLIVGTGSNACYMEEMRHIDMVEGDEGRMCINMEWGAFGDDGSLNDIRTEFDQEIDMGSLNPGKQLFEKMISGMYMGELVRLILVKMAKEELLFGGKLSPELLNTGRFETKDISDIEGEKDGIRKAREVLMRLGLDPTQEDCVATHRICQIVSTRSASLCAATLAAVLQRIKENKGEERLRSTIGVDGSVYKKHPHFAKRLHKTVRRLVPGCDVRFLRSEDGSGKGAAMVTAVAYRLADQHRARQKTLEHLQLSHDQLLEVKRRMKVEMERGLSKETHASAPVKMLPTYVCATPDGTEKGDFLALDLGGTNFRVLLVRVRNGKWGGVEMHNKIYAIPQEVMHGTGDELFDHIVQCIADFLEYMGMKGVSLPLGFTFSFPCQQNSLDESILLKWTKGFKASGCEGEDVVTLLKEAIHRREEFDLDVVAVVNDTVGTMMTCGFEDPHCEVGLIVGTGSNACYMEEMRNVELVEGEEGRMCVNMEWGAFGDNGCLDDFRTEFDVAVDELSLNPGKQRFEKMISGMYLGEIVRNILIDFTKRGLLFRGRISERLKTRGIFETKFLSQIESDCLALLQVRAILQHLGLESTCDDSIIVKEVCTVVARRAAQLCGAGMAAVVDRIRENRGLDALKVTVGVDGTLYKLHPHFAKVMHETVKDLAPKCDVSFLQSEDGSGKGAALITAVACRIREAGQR

[6] = biological target: T4, Hexokinase-1 (Homo sapiens) (UniProt P19367); assay: Effect on hexokinase-1 (unknown origin)
T4 sequence (whole entry): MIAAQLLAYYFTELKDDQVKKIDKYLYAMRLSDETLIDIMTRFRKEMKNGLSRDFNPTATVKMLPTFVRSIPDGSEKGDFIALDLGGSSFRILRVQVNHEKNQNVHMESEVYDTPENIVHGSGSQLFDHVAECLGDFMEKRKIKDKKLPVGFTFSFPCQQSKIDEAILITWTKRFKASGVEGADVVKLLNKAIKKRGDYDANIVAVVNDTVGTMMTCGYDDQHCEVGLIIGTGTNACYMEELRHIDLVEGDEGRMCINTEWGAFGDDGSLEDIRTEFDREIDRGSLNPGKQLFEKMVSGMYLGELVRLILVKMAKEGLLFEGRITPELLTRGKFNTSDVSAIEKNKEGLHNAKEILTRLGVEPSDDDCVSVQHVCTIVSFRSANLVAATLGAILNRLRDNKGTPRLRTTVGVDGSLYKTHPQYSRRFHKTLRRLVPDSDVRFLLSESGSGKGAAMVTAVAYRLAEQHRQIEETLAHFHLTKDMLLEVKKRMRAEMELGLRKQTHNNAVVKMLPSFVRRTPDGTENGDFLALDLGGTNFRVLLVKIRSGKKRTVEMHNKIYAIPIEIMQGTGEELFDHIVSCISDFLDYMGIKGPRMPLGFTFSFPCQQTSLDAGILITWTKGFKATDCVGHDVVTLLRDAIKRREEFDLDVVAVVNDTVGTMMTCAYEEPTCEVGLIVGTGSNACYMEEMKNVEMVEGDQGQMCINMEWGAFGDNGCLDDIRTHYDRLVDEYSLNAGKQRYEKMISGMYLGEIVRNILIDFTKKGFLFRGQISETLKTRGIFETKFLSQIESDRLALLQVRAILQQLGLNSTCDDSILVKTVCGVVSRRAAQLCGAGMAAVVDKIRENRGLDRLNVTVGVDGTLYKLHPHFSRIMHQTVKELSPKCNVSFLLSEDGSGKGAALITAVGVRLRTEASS

Mus musculus [7] = assay: Antidiabetic activity in po dosed C57BL/6J mouse assessed as blood glucose lowering effect administered 30 mins prior to glucose challenge measured over 180 mins by OGTT; assay type: functional, organism-based
Outline: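 Oral glucose tolerance test in C57BL/6J mice with oral dosing. Blood glucose was followed after the glucose challenge, and the result was expressed as the % reduction in blood glucose AUC.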

Compound | Activity [1] [mM] | fold change (FC) [2] | also measured
COC[C@H](C)Oc1cc(C#Cc2cccc(N(C)C)c2)cc(C(=O)Nc2ccn(C)n2)c1 | 0.76 | 2.43 | 
COC[C@H](C)Oc1cc(C#Cc2cccc(OCC#N)c2)cc(C(=O)Nc2ccn(C)n2)c1 | 0.95 | 1.75 | 
COC[C@H](C)Oc1cc(C#CCNc2ncccn2)cc(C(=O)Nc2ccn(C)n2)c1 | 3.88 | 2.37 | 
COC[C@H](C)Oc1cc(C#Cc2ccc3c(c2)OCO3)cc(C(=O)Nc2ccn(C)n2)c1 | 2.13 | 2.64 | 
COC[C@H](C)Oc1cc(C#Cc2ccccc2OC)cc(C(=O)Nc2ccn(C)n2)c1 | 0.73 | 2.64 | 
COC[C@H](C)Oc1cc(C#Cc2cccc(OC(C)C)c2)cc(C(=O)Nc2ccn(C)n2)c1 | 1.84 | 2.03 | 
COC[C@H](C)Oc1cc(C#Cc2ccc(N)cc2)cc(C(=O)Nc2ccn(C)n2)c1 | 0.73 | 2.05 | 
CCN(CC)c1cccc(C#Cc2cc(O[C@@H](C)COC)cc(C(=O)Nc3ccn(C)n3)c2)c1 | 2.01 | 1.91 | 
COC[C@H](C)Oc1cc(C#Cc2ccc3[nH]ccc3c2)cc(C(=O)Nc2ccn(C)n2)c1 | 0.46 | 1.99 | 
COC[C@H](C)Oc1cc(C#Cc2cccc(O)c2)cc(C(=O)Nc2ccn(C)n2)c1 | 1.37 | 1.57 | 
COC[C@H](C)Oc1cc(Oc2cnc(C(=O)N3CCC3)cn2)cc(C(=O)Nc2cnc(C)cn2)c1 |  |  | Activity (Mus musculus [3]): Active
COC[C@H](C)Oc1cc(C#Cc2cccc(N)c2)cc(C(=O)Nc2ccn(C)n2)c1 | 0.84 | 2.16 | fold change (FC) [4]: 2.13; Activity [5]: inactive; Activity [6]: inactive; Activity (Mus musculus [7]): Dose-dependent effect
COC[C@H](C)Oc1cc(C#CCN(C)C)cc(C(=O)Nc2ccn(C)n2)c1 | 5.51 | 1.31 | 
COC[C@H](C)Oc1cc(C#CCOC2CCCCO2)cc(C(=O)Nc2ccn(C)n2)c1 (stereo partly specified) | 0.55 | 2.5 | 
COCC#Cc1cc(O[C@@H](C)COC)cc(C(=O)Nc2ccn(C)n2)c1 | 4.04 | 1.71 | 

Now from value to compound, other results behind:

Activity [1] [mM] | fold change (FC) [2] | Compound | also measured
0.51 | 2.83 | COC[C@H](C)Oc1cc(C#Cc2cccc(NCCN3CCCC3)c2)cc(C(=O)Nc2ccn(C)n2)c1 | 
0.17 | 2.03 | COC[C@H](C)Oc1cc(C#Cc2cccc(NCCN(C)C)c2)cc(C(=O)Nc2ccn(C)n2)c1 | 
1.23 | 2.18 | COCCNc1cccc(C#Cc2cc(O[C@@H](C)COC)cc(C(=O)Nc3ccn(C)n3)c2)c1 | 
0.35 | 1.89 | COC[C@H](C)Oc1cc(C#Cc2cccc(OCCN3CCOCC3)c2)cc(C(=O)Nc2ccn(C)n2)c1 | 
0.73 | 2.43 | COC[C@H](C)Oc1cc(C#Cc2cccc(OCCN3CCCC3)c2)cc(C(=O)Nc2ccn(C)n2)c1 | 
2.25 | 2.36 | COC[C@H](C)Oc1cc(C#Cc2cccc(OCCN3CCCCC3)c2)cc(C(=O)Nc2ccn(C)n2)c1 | 
0.9 | 2.36 | COC[C@H](C)Oc1cc(C#Cc2cccc(NCCn3ccnc3C)c2)cc(C(=O)Nc2ccn(C)n2)c1 | 
0.61 | 2.79 | COC[C@H](C)Oc1cc(C#Cc2cccc(NCCN3CCCCC3)c2)cc(C(=O)Nc2ccn(C)n2)c1 | 
0.55 | 2.62 | COC[C@H](C)Oc1cc(C#Cc2cccc(NCCN3CCOCC3)c2)cc(C(=O)Nc2ccn(C)n2)c1 | 
